Experimental data reported in ChEMBL document CHEMBL1152560, “Substituted 2-arylbenzothiazoles as kinase inhibitors: hit-to-lead optimization” (Bioorg Med Chem, 2009).
pIC50: −log10 of the molar value.

Experiments:
[1] = target: T1, Serine/threonine-protein kinase Nek2 (Homo sapiens) (UniProt P51955); assay: Residual activity of NEK2 at 10 uM by microplate scintillation counting
T1 sequence (whole entry): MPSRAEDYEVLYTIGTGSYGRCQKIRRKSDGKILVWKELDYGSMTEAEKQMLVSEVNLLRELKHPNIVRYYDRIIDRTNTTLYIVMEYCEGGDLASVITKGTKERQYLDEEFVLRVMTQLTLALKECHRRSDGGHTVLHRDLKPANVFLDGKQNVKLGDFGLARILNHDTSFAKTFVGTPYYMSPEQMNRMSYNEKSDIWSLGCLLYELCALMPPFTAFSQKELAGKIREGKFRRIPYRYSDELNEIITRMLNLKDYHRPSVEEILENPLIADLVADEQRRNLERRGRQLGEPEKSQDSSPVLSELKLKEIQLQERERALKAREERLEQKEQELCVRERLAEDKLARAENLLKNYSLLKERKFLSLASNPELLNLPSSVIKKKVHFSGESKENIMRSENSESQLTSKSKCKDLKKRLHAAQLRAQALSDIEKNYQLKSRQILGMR

[2] = target: Cyclin-dependent kinase 16 (Homo sapiens) (UniProt Q00536); assay: Residual activity of PCTAIRE1 at 0.1 uM by microplate scintillation counting
Cyclin-dependent kinase 16 (Homo sapiens), sequence (Q00536 whole entry): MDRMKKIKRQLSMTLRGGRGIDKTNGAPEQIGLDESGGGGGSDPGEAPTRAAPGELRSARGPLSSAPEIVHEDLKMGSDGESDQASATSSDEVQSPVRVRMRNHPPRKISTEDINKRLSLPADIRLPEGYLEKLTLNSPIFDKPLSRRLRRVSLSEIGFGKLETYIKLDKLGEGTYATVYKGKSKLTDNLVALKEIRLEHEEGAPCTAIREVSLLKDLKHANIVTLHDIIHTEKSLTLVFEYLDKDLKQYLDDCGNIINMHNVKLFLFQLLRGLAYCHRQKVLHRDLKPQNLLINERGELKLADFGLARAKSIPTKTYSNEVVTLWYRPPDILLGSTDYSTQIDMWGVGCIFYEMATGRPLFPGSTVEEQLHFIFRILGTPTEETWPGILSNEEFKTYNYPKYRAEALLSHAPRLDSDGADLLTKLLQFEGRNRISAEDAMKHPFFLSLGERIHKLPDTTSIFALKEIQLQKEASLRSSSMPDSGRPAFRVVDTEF

[3] = tested on: RAF proto-oncogene serine/threonine-protein kinase (Homo sapiens), P04049 [Y340D,Y341D]; assay: Residual activity of RAF1 Y340D/Y341D mutant at 1 uM by microplate scintillation counting
[4] = target: MAP/microtubule affinity-regulating kinase 3 (Homo sapiens) (UniProt P27448); assay: Residual activity of MARK3 at 1 uM by microplate scintillation counting
MAP/microtubule affinity-regulating kinase 3 (Homo sapiens), sequence (P27448 whole entry, looked up): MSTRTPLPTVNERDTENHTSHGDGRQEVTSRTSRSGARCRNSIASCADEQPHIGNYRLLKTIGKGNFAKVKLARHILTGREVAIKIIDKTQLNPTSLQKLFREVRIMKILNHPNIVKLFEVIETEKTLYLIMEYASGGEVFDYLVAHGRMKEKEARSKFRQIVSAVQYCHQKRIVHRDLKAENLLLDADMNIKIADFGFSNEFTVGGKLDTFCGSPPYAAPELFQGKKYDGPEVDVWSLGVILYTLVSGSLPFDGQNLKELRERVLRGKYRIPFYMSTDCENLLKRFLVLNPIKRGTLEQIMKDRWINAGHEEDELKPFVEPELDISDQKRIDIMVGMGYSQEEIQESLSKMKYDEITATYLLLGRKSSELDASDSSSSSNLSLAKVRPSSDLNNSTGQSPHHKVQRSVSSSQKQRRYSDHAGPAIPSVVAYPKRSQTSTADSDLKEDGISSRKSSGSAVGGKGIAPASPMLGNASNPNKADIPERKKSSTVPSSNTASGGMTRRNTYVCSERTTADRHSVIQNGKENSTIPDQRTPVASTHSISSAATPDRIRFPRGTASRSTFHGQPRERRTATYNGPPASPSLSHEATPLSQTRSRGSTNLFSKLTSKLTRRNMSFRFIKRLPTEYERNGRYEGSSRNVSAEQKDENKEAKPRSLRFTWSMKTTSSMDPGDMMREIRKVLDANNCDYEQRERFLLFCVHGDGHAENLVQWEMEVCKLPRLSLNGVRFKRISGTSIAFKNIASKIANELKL

[5] = target: Eukaryotic translation initiation factor 2-alpha kinase 1 (Homo sapiens) (UniProt Q9BQI3); assay: Residual activity of HRI at 10 uM by microplate scintillation counting
Eukaryotic translation initiation factor 2-alpha kinase 1 (Homo sapiens), sequence (Q9BQI3 whole entry): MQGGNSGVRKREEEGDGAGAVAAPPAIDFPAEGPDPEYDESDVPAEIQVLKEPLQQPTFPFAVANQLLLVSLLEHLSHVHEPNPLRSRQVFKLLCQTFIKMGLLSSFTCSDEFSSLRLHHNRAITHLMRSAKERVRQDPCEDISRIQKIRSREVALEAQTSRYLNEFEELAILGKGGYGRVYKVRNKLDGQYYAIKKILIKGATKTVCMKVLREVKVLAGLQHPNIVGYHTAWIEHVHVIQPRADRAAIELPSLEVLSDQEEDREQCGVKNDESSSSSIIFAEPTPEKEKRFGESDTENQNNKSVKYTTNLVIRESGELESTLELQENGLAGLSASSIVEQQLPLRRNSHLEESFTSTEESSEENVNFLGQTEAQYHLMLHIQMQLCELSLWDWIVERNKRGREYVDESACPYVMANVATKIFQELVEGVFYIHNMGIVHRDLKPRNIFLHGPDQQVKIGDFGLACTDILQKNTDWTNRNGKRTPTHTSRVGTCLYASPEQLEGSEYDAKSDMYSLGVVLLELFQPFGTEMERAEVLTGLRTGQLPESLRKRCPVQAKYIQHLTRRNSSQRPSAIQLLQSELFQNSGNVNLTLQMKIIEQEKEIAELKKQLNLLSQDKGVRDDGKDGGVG

[6] = target: Protein kinase C beta type (Homo sapiens) (UniProt P05771); assay: Residual activity of PKCbeta2 at 10 uM by microplate scintillation counting
[7] = target: Cyclin-dependent kinase 7/ cyclin H (Homo sapiens) (UniProt P51946+P50613); assay: Residual activity of CDK7/CyclinH/MAT1 at 1 uM by microplate scintillation counting; type: protein-complex assay
[8] = target: T2, Discoidin domain-containing receptor 2 (Homo sapiens) (UniProt Q16832); assay: Residual activity of DDR2 at 0.1 uM by microplate scintillation counting
T2 sequence (whole entry): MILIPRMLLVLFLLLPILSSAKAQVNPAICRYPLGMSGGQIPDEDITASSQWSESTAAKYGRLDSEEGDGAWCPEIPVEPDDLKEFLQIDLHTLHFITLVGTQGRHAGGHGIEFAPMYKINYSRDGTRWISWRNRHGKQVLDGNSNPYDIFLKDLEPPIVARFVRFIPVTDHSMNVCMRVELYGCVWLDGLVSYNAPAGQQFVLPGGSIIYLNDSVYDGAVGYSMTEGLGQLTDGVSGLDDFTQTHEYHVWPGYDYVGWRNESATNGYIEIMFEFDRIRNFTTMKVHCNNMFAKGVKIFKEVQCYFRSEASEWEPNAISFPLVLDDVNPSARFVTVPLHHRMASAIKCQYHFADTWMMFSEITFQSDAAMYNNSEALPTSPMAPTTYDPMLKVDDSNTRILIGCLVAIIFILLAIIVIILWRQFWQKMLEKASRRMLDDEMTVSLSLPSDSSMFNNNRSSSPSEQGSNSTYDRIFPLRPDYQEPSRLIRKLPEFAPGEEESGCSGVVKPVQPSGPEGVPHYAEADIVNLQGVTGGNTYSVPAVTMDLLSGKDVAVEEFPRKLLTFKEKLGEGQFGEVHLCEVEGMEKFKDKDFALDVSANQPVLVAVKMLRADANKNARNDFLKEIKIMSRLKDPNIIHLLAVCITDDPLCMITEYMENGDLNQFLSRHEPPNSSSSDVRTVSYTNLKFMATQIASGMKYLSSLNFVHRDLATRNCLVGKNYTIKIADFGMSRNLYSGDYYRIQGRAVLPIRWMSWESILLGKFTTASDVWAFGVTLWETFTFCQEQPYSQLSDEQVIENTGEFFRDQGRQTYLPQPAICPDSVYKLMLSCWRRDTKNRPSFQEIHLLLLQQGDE

[9] = target: PAS domain-containing serine/threonine-protein kinase (Homo sapiens) (UniProt Q96RG2); assay: Residual activity of PASK at 0.1 uM by microplate scintillation counting
[10] = target: Fibroblast growth factor receptor 4 (Homo sapiens) (UniProt P22455); assay: Residual activity of FGFR4 at 10 uM by microplate scintillation counting
[11] = target: Insulin-like growth factor 1 receptor (Homo sapiens) (UniProt P08069); assay: Residual activity of IGF1R at 0.1 uM by microplate scintillation counting
Insulin-like growth factor 1 receptor (Homo sapiens), sequence (P08069 31-736 limits assumed): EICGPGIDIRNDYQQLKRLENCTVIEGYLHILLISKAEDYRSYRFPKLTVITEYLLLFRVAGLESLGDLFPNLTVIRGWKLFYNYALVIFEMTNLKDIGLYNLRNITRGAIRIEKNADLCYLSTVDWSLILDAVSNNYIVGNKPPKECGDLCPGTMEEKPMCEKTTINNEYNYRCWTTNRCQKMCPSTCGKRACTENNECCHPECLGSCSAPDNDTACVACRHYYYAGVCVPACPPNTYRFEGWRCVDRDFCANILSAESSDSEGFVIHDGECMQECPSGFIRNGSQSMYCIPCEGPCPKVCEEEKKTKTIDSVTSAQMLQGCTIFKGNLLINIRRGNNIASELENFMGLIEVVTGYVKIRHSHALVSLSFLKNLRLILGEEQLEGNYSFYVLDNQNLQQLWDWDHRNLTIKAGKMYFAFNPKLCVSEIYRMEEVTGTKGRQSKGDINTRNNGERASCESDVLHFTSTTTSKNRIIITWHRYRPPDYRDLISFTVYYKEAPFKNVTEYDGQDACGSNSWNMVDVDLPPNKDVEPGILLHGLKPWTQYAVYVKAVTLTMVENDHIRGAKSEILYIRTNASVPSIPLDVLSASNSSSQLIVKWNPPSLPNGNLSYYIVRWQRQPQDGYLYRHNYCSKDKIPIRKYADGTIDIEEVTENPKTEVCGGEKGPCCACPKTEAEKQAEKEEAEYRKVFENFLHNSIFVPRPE
Insulin-like growth factor 1 receptor (Homo sapiens), sequence (P08069 741-1367 limits assumed): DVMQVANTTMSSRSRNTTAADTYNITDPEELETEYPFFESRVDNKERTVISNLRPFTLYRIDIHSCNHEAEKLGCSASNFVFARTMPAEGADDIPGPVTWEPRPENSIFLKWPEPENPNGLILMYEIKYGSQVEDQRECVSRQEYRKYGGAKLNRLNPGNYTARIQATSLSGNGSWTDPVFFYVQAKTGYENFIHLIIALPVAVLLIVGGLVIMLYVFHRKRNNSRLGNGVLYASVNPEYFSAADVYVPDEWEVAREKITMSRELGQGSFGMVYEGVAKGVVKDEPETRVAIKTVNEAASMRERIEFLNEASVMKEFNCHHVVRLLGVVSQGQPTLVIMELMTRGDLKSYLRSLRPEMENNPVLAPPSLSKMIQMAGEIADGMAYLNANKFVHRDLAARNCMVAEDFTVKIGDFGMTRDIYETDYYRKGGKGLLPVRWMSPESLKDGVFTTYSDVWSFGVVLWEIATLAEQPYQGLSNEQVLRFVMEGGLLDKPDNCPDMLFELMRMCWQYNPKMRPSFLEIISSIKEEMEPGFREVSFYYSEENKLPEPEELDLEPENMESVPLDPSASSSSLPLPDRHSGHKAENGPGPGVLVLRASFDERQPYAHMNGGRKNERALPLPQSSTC

[12] = target: Vascular endothelial growth factor receptor 3 (Homo sapiens, UniProt P35916); assay: Residual activity of VEGFR3 at 0.1 uM by microplate scintillation counting
[13] = target: Glycogen synthase kinase-3 alpha (Homo sapiens) (UniProt P49840); assay: Residual activity of GSK3alpha at 0.1 uM by microplate scintillation counting
Glycogen synthase kinase-3 alpha (Homo sapiens), sequence (P49840 2-483 limits assumed): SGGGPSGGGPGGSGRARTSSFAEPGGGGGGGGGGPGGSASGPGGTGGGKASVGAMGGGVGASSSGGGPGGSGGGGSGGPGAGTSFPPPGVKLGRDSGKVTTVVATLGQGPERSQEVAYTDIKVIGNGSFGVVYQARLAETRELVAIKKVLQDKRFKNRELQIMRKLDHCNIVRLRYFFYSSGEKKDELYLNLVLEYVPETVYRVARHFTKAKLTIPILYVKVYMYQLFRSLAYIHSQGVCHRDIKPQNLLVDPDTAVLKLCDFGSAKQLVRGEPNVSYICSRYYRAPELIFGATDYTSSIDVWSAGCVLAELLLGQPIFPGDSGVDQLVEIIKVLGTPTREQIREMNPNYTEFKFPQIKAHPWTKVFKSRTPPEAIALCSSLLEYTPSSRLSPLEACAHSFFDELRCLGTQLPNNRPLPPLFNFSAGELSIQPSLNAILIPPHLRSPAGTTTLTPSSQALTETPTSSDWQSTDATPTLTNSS

[14] = target: Calcium/calmodulin-dependent protein kinase type II subunit beta (Homo sapiens) (UniProt Q13554); assay: Residual activity of CAMK2B at 0.1 uM by microplate scintillation counting
Calcium/calmodulin-dependent protein kinase type II subunit beta (Homo sapiens), sequence (Q13554 whole entry): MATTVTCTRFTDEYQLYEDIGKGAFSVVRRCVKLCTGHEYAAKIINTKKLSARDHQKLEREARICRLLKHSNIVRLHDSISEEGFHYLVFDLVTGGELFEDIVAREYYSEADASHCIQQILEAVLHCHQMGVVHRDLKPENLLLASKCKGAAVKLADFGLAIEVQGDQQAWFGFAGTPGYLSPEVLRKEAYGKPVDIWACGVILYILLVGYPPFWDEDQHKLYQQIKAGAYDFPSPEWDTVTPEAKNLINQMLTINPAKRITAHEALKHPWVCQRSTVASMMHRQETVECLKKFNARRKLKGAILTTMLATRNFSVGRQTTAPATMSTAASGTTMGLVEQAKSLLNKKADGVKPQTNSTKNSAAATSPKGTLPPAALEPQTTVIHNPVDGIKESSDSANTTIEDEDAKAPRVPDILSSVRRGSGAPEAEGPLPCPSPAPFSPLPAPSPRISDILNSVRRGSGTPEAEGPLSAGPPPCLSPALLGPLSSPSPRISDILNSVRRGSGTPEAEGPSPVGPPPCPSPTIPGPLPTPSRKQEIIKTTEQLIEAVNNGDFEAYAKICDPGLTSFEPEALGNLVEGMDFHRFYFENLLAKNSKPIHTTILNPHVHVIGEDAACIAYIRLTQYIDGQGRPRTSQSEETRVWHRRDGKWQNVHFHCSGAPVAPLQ

[15] = target: Tyrosine-protein kinase Fyn (Homo sapiens) (UniProt P06241); assay: Residual activity of FYN at 1 uM by microplate scintillation counting
Tyrosine-protein kinase Fyn (Homo sapiens), sequence (P06241 2-537 limits assumed): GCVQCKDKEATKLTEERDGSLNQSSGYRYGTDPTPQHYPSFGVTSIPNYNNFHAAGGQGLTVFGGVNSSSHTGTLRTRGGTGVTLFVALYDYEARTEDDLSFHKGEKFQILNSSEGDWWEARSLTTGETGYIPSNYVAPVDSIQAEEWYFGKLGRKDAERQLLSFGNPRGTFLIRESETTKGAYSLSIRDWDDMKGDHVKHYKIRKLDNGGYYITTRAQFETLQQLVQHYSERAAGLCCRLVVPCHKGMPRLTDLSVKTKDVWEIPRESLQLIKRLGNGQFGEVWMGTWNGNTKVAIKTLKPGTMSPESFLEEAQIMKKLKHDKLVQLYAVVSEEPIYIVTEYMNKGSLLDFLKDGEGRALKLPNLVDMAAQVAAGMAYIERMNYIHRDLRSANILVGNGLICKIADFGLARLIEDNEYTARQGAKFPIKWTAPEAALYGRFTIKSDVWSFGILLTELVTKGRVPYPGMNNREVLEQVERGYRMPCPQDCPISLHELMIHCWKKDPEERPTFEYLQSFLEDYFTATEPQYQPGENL

[16] = target: Insulin receptor-related protein (Homo sapiens) (UniProt P14616); assay: Residual activity of INSRR at 1 uM by microplate scintillation counting
[17] = target: Vascular endothelial growth factor receptor 2 (Homo sapiens, UniProt P35968); assay: Inhibition of VEGFR2 by microplate scintillation counting
Aurora kinase A = target: T3, Aurora kinase A (Homo sapiens, UniProt O14965); assay: Inhibition of Aurora-A by microplate scintillation counting
T3 sequence (O14965 whole entry): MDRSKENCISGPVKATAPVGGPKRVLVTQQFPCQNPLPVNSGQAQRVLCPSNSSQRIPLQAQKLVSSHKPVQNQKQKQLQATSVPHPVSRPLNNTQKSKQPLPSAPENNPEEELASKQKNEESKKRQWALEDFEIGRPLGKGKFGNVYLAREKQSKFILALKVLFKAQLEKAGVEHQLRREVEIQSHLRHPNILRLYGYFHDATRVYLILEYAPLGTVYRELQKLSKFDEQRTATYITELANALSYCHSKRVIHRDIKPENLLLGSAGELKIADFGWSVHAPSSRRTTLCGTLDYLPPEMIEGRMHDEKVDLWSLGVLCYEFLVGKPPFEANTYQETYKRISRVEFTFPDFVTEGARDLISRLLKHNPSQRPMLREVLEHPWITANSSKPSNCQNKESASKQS
How it was run: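 Substrates: tetra(LRRWSLG) for Aurora A/B; poly(Ala,Glu,Lys,Tyr)6:2:5:1 for PDGFRβ; poly(Glu,Tyr)4:1 for TIE2 and VEGFR2. Stopped with 2% H3PO4.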

residual activity [1]	residual activity [2]	residual activity [3]	residual activity [4]	residual activity [5]	residual activity [6]	residual activity [7]	residual activity [8]	residual activity [9]	residual activity [10]	residual activity [11]	residual activity [12]	residual activity [13]	residual activity [14]	residual activity [15]	residual activity [16]	pIC50 [17]	pIC50 (Aurora kinase A)	Structure (SMILES)
34%	83%	90%	91%	112%	69%	77%	97%	99%	205%	114%	57%	95%	73%	106%	96%	6.46	6.77	COc1cc2c(Oc3ccc(-c4nc5ccccc5s4)cc3)ncnc2cc1OCCCN1CCCC1
54%	78%	97%	93%	127%	77%	94%	88%	92%	287%	99%	60%	103%	100%	105%	105%	6.83	7.09	COc1cc2c(Oc3ccc(-c4nc5ccccc5s4)cc3)ncnc2cc1OCCCN1CCN(C)CC1
38%	76%	104%	91%	57%	53%	87%	93%	89%	118%	113%	64%	104%	65%	106%	73%	6.38	6.66	COc1cc2c(Oc3ccc(-c4nc5ccccc5s4)cc3F)ncnc2cc1OCCCN1CCN(C)CC1
